Data published in article PMC2871064 (Cancer research, 2010).

Tests used:
[1] = test system: SK-MEL-3 xenografts; experiment: Tissue distribution in mice bearing SK-MEL-3 xenografts; format: in vivo, NCr^nu/nu mice; conditions: SK-MEL-3 xenograft mice; for Tissue distribution: Blood: tail vein
Summary of the method: (§1)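 Male athymic NCr nu/nu mice received 0.25 mL of cells (8 × 10⁶/mL in 1:1 D-PBS-glucose-pyruvate/Matrigel) into the right hind flank. Tumours were used at 100–500 mm³ (~21 days). Tail-vein bolus of ~74 KBq tracer in 0.05 mL; n = 5 per time point. Mice were killed by CO₂ at 1, 4 and 24 h. Organs and tumour were weighed wet and gamma-counted; results are %ID/g, mean ± SD.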

[2] = test system: A375 xenografts; experiment: Tissue distribution in mice bearing A375 xenografts; format: in vivo, NCr^nu/nu mice; conditions: A375 xenograft mice
Summary of the method: as §1

CCN(CC)CCNC(=O)c1cc(I)c(NC(=O)c2ccc(F)cc2)cc1OC [[^131I]MIP-1145, N-(2-diethylamino-ethyl)-4-(4-fluoro-benzamido)-5-iodo-2-methoxy-benzamide]
Tissue distribution: Adipose ([1]; 1 hour): 4.15 ± 2.89 %ID/g
Tissue distribution: Bone ([1]; 1 hour): 1.71 ± 0.28 %ID/g
Tissue distribution: Brain ([1]; 1 hour): 0.82 ± 0.06 %ID/g
Tissue distribution: Heart ([1]; 1 hour): 2.36 ± 0.18 %ID/g
Tissue distribution: Kidneys ([1]; 1 hour): 16.55 ± 0.52 %ID/g
Tissue distribution: Large Intestine ([1]; 1 hour): 2.93 ± 0.54 %ID/g
Tissue distribution: Liver ([1]; 1 hour): 7.94 ± 1.12 %ID/g
Tissue distribution: Lungs ([1]; 1 hour): 9.70 ± 1.28 %ID/g
Tissue distribution: Skeletal Muscle ([1]; 1 hour): 1.39 ± 0.16 %ID/g
Tissue distribution: Small Intestine ([1]; 1 hour): 15.19 ± 1.50 %ID/g
Tissue distribution: Spleen ([1]; 1 hour): 7.26 ± 1.18 %ID/g
Tissue distribution: Stomach ([1]; 1 hour): 12.85 ± 2.53 %ID/g
Tissue distribution: Testes ([1]; 1 hour): 1.51 ± 0.18 %ID/g
Tissue distribution: Tumor ([1]; 1 hour): 3.77 ± 1.68 %ID/g
Tissue distribution: Blood ([1]; 1 hour post-injection): 0.75 ± 0.12 %ID/g
Tissue distribution: Adipose ([1]; 4 hours): 1.03 ± 0.26 %ID/g
Tissue distribution: Bone ([1]; 4 hours): 0.95 ± 0.14 %ID/g
Tissue distribution: Brain ([1]; 4 hours): 0.19 ± 0.02 %ID/g
Tissue distribution: Heart ([1]; 4 hours): 1.32 ± 0.18 %ID/g
Tissue distribution: Kidneys ([1]; 4 hours): 13.12 ± 2.68 %ID/g
Tissue distribution: Large Intestine ([1]; 4 hours): 18.91 ± 3.84 %ID/g
Tissue distribution: Liver ([1]; 4 hours): 5.18 ± 0.59 %ID/g
Tissue distribution: Lungs ([1]; 4 hours): 6.87 ± 1.33 %ID/g
Tissue distribution: Skeletal Muscle ([1]; 4 hours): 0.73 ± 0.16 %ID/g
Tissue distribution: Small Intestine ([1]; 4 hours): 17.21 ± 2.05 %ID/g
Tissue distribution: Spleen ([1]; 4 hours): 3.75 ± 0.60 %ID/g
Tissue distribution: Stomach ([1]; 4 hours): 10.74 ± 2.52 %ID/g
Tissue distribution: Testes ([1]; 4 hours): 1.07 ± 0.09 %ID/g
Tissue distribution: Tumor ([1]; 4 hours): 8.82 ± 3.55 %ID/g
Tumor:blood ratio ([1]; 4 hours post-injection): 25.2
Tissue distribution: Blood ([1]; 4 hours post-injection): 0.35 ± 0.04 %ID/g
Tissue distribution: Adipose ([1]; 24 hours): 0.09 ± 0.05 %ID/g
Tissue distribution: Bone ([1]; 24 hours): 0.09 ± 0.08 %ID/g
Tissue distribution: Brain ([1]; 24 hours): 0.01 ± 0.01 %ID/g
Tissue distribution: Heart ([1]; 24 hours): 0.04 ± 0.03 %ID/g
Tissue distribution: Kidneys ([1]; 24 hours): 0.51 ± 0.18 %ID/g
Tissue distribution: Large Intestine ([1]; 24 hours): 2.24 ± 0.67 %ID/g
Tissue distribution: Liver ([1]; 24 hours): 0.50 ± 0.07 %ID/g
Tissue distribution: Lungs ([1]; 24 hours): 0.29 ± 0.08 %ID/g
Tissue distribution: Skeletal Muscle ([1]; 24 hours): 0.03 ± 0.02 %ID/g
Tissue distribution: Small Intestine ([1]; 24 hours): 1.03 ± 0.24 %ID/g
Tissue distribution: Spleen ([1]; 24 hours): 0.12 ± 0.03 %ID/g
Tissue distribution: Stomach ([1]; 24 hours): 1.41 ± 0.53 %ID/g
Tissue distribution: Testes ([1]; 24 hours): 0.22 ± 0.02 %ID/g
Tissue distribution: Tumor ([1]; 24 hours): 5.91 ± 3.94 %ID/g
Tumor:blood ratio ([1]; 24 hours post-injection): 197
Tissue distribution: Blood ([1]; 24 hours post-injection): 0.03 ± 0.00 %ID/g
Tissue distribution: Adipose ([2]; 1 hour): 1.56 ± 0.23 %ID/g
Tissue distribution: Bone ([2]; 1 hour): 1.34 ± 0.12 %ID/g
Tissue distribution: Brain ([2]; 1 hour): 0.60 ± 0.17 %ID/g
Tissue distribution: Heart ([2]; 1 hour): 1.96 ± 0.33 %ID/g
Tissue distribution: Kidneys ([2]; 1 hour): 14.26 ± 2.73 %ID/g
Tissue distribution: Large Intestine ([2]; 1 hour): 2.69 ± 0.49 %ID/g
Tissue distribution: Liver ([2]; 1 hour): 6.79 ± 1.33 %ID/g
Tissue distribution: Lungs ([2]; 1 hour): 9.81 ± 0.88 %ID/g
Tissue distribution: Skeletal Muscle ([2]; 1 hour): 1.03 ± 0.09 %ID/g
Tissue distribution: Small Intestine ([2]; 1 hour): 9.19 ± 3.32 %ID/g
Tissue distribution: Spleen ([2]; 1 hour): 4.54 ± 1.34 %ID/g
Tissue distribution: Stomach ([2]; 1 hour): 6.22 ± 2.34 %ID/g
Tissue distribution: Testes ([2]; 1 hour): 1.58 ± 0.22 %ID/g
Tissue distribution: Tumor ([2]; 1 hour): 2.38 ± 0.75 %ID/g
Tissue distribution: Blood ([2]; 1 hour post-injection, tail vein): 0.46 ± 0.05 %ID/g
Tissue distribution: Adipose ([2]; 4 hours): 1.10 ± 0.46 %ID/g
Tissue distribution: Bone ([2]; 4 hours): 0.74 ± 0.07 %ID/g
Tissue distribution: Brain ([2]; 4 hours): 0.16 ± 0.01 %ID/g
Tissue distribution: Heart ([2]; 4 hours): 1.04 ± 0.06 %ID/g
Tissue distribution: Kidneys ([2]; 4 hours): 8.53 ± 1.20 %ID/g
